Laboratory results as given in ChEMBL document CHEMBL6092224, “The Discovery and Preclinical Profile of ALG-000184, a Prodrug of the Potent Hepatitis B Virus Capsid Assembly Modulator ALG-001075” (J Med Chem, 2024).
Values belong to the compound of their own block, whether it stands above or below them. Active and inactive are the calls of the source. The rule behind the calls is not given here.

Legend:
[1] = Prodrug conversion in high fat diet-fed Beagle dog assessed as formation of N-(3-cyano-4-fluorophenyl)-4-(2-((3-ethynyloxetan-3-yl)amino)-2-oxoacetyl)-1,3,5-trimethyl-1H-pyrrole-2-carboxamide metabolite at 5 mg/kg, po measured for 96 hrs; assay type: ADME, organism-based, Canis lupus familiaris; conditions: in vivo
[2] = Stability in simulated gastric fluid for >=13 hrs; assay type: physicochemical; conditions: simulated gi fluid
Method in brief: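 Stability tested in simulated gastric fluid containing pepsin and simulated intestinal fluid containing pancreatin.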

[3] = Plasma protein binding in dog at 2 uM incubated for 4 to 24 hrs by equilibrium dialysis method; assay type: ADME, cell-free, Canis lupus familiaris; conditions: time 4-24 hrs, read-out: PPB (converted)
Method in brief: (§1)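 Rapid equilibrium dialysis in mouse, rat, dog, monkey or human plasma for 4 or 24 h at 2 μM.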

[4] = Prodrug conversion in Sprague-Dawley rat assessed as formation of N-(3-cyano-4-fluorophenyl)-4-(2-((3-ethynyloxetan-3-yl)amino)-2-oxoacetyl)-1,3,5-trimethyl-1H-pyrrole-2-carboxamide metabolite at 37.8 mg/kg, po measured for 24 hrs; assay type: ADME, organism-based; conditions: in vivo
Method in brief: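 Single oral prodrug dose at molar equivalent of 30 mg/kg (rats) or […] of parent in 95% PEG 400/5% copovidone; whole blood collected into 4 volumes 75% MeOH/25% acetonitrile, centrifuged, parent quantified by LC-MS/MS; noncompartmental PK analysis.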

[5] = Apparent permeability across apical to basal side in human Caco-2 cells at 2 uM incubated for 1 hr; assay type: ADME, cell-based
Method in brief: (§2)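 Bidirectional transport across Caco-2 cells in HBSS, pH 7.4, 0.1% final DMSO. Compound was tested at 1 or 2 μM for 1 h at 37 °C, 5% CO2. Apical and basal samples gave apparent permeability A→B and B→A, and the efflux ratio.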

[6] = Plasma protein binding in human at 2 uM incubated for 4 to 24 hrs by equilibrium dialysis method; assay type: ADME, cell-free; conditions: time 4-24 hrs, read-out: PPB (converted); method in brief: as §1
[7] = Efflux ratio of apparent permeability in human Caco-2 cells at 2 uM incubated for 1 hr; assay type: ADME, cell-based; method in brief: as §2
[8] = Cmax in Beagle dog at 5 mg/kg, po by LC-MS/MS analysis; assay type: ADME, organism-based, Canis lupus familiaris; conditions: in vivo
Method in brief: (§3)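 Single dose to fasted male C57BL6 mice, Sprague-Dawley rats, beagle dogs and cynomolgus monkeys, either IV at 1 mg/kg or PO as a solution at 5 mg/kg, in 80% PEG 400 in water. Plasma concentrations were measured by LC-MS/MS. PK parameters come from noncompartmental analysis using nominal doses and nominal sampling times.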

Mus musculus [9] = test: Effect on HBeAg level in C57BL/6 mouse infected with AAV-Hepatitis B virus at 15 mg/kg, po bid for 56 days followed by induction of compound washout period for 14 days; assay type: functional, organism-based; conditions: time 70.0 day
[10] = Volume of distribution at steady state in Cynomolgous monkey at 1 mg/kg, iv by LC-MS/MS analysis; assay type: ADME, organism-based, Macaca fascicularis; conditions: cynomolgus monkey, in vivo, read-out: Vdss
Method in brief: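 Fasted males (C57BL6 mice, Sprague−Dawley rats, beagle dogs, cynomolgus monkeys) given a single IV dose of 1 mg/kg in 80% PEG 400 in water. Plasma concentrations measured by LC-MS/MS. Vss derived by noncompartmental analysis using nominal dose and nominal sampling times.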

[11] = Clearance in Sprague-Dawley rat at 1 mg/kg, iv by LC-MS/MS analysis; assay type: ADME, organism-based; conditions: in vivo; method in brief: as §3
[12] = Ratio of drug concentration in blood to plasma in mouse at 5 uM incubated for 60 mins; assay type: ADME, cell-free
Method in brief: (§4)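 Compound at 5 μM in whole blood of each species, 37 ± 1 °C for 60 min; blood-to-plasma ratio and red blood cell partitioning determined.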

[13] = Plasma protein binding in mouse at 1 uM incubated for 4 to 24 hrs by equilibrium dialysis method; assay type: ADME, cell-free; conditions: time 4-24 hrs, read-out: PPB (converted)
Method in brief: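 Rapid equilibrium dialysis in mouse, rat, dog, monkey or human plasma for 4 or 24 h; test concentrations 1, […].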

[14] = AUC (infinity) in Cynomolgous monkey at 1 mg/kg, iv by LC-MS/MS analysis; assay type: ADME, organism-based, Macaca fascicularis; conditions: cynomolgus monkey, in vivo; method in brief: as §3
[15] = Ratio of drug concentration in blood to plasma in dog at 5 uM incubated for 60 mins; assay type: ADME, cell-free, Canis lupus familiaris; method in brief: as §4
Mus musculus [16] = test: Effect on HBsAg level in C57BL/6 mouse infected with AAV-Hepatitis B virus at 15 to 50 mg/kg, po qd for 56 days followed by induction of compound washout period for 14 days; assay type: functional, organism-based; conditions: dose 15-50 mg/kg, time 70.0 day
[17] = Clearance in Cynomolgous monkey at 1 mg/kg, iv by LC-MS/MS analysis; assay type: ADME, organism-based, Macaca fascicularis; conditions: cynomolgus monkey, in vivo; method in brief: as §3
Hepatitis B virus [18] = test: Antiviral activity against HBV infected in human HepG2.117 cells by qPCR analysis; assay type: functional, organism-based
Method in brief: (§5)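 HepG2.117 cells (integrated genotype D HBV genome, Tet-off promoter; kept in 1 μg/mL doxycycline) were seeded at 20,000 cells/well and given serial compound dilutions (2% DMSO) for 3 days at 37 °C. Lysates were taken in 0.33% NP40. Intracellular HBV DNA was quantified by qPCR and EC50/EC90 derived. For serum shift, 40% human serum was present during incubation. Mean ± SEM, n=3 (serum) or 13.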

[19] = Toxicity in C57BL/6 mouse infected with AAV-Hepatitis B virus assessed as change in body weight at 15 mg/kg, po bid for 56 days followed by induction of compound washout period for 14 days; assay type: organism-based; conditions: in vivo, 1680 h, time 70 day
MDCKII-MDR1 = test: Substrate activity at p-gp in MDCKII-MDR1 cells incubated for 150 mins; assay type: cell-based; conditions: Canis lupus familiaris
Method in brief: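 P-gp substrate test in MDR1-MDCK II and parental MDCK II cells, with or without the P-gp inhibitor GF120918, 150 min incubation. Parent compound run at 2 μM; prodrug at 2, 10 and 100 μM.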

[20] = Tmax in Beagle dog at 5 mg/kg, po by LC-MS/MS analysis; assay type: ADME, organism-based, Canis lupus familiaris; conditions: in vivo
Method in brief: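 Fasted males (C57BL6 mice, Sprague−Dawley rats, beagle dogs, cynomolgus monkeys) given a single oral solution dose of 5 mg/kg in 80% PEG 400 in water. Plasma sampled over time, analysed by LC-MS/MS. Noncompartmental analysis used nominal doses and nominal sampling times.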

[21] = target: Nuclear receptor subfamily 1 group I member 2 (Homo sapiens, UniProt O75469); test: Induction of PXR (unknown origin)
Nuclear receptor subfamily 1 group I member 2, sequence (O75469 whole entry): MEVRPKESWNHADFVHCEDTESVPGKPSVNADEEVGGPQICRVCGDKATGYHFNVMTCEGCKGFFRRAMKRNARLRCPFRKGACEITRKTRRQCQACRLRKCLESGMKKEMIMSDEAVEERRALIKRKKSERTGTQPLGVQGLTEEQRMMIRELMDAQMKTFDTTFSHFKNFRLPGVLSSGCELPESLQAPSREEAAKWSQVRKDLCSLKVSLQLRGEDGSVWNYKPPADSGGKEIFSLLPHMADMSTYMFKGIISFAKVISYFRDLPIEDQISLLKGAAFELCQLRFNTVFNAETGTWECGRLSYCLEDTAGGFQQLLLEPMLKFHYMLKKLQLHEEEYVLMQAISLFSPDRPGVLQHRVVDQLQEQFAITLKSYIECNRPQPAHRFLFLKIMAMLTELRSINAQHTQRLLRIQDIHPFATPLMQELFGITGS

[22] = AUC (infinity) in Sprague-Dawley rat at 5 mg/kg, po by LC-MS/MS analysis; assay type: ADME, organism-based; conditions: in vivo; method in brief: as §3
Hepatitis B virus [23] = test: Antiviral activity against HBV infected in human primary hepatocyte cells assessed as decrease in HBV RNA production pre-infected cells with virus followed by compound treatment for 3 days and subsequent replacement of medium with compound measured after 4 days by qPCR analysis; assay type: functional, organism-based
[24] = Clearance in C57BL/6J mouse at 1 mg/kg, iv by LC-MS/MS analysis; assay type: ADME, organism-based; conditions: in vivo; method in brief: as §3
[25] = Toxicity in C57BL/6 mouse infected with AAV-Hepatitis B virus assessed as change in ALT level at 15 to 50 mg/kg, po qd for 56 days followed by induction of compound washout period for 14 days; assay type: organism-based; conditions: in vivo, 1680 h, dose 15-50 mg/kg, time 70 day
[26] = Ratio of drug concentration in blood to plasma in Cynomolgous monkey at 5 uM incubated for 60 mins; assay type: ADME, cell-free, Macaca fascicularis; conditions: cynomolgus monkey; method in brief: as §4
Hepatitis B virus [27] = test: Antiviral activity against HBV genotype D infected in human HepG2.117 cells assessed as decrease in HBV DNA production in presence of 40 percent human serum by qPCR analysis; assay type: functional, organism-based; method in brief: as §5

Drug metabolism [1]: metabolite_detected | Stability [2]: Stable | fraction unbound at 2 µM [3]: 0.179 | Drug metabolism [4]: metabolite_detected | Papp A→B at 1 h, 2 µM [5]: 4.6 ×10⁻⁶ cm/s | fraction unbound at 2 µM [6]: 0.11 | efflux ratio at 1 h, 2 µM [7]: 1.9
SMILES: C#CC1(N(COP(=O)([O-])[O-])C(=O)C(=O)c2c(C)c(C(=O)Nc3ccc(F)c(C#N)c3)n(C)c2C)COC1.[Na+].[Na+]

SMILES: C#CC1(NC(=O)C(=O)c2c(C)c(C(=O)Nc3ccc(F)c(C#N)c3)n(C)c2C)COC1
Cmax [8]: 1900 ng/mL | Activity (Mus musculus [9]): inactive | Vd [10]: 0.89 L/kg | clearance [11]: 6.09 mL/min/kg | blood plasma ratio at 1 h, 5 µM [12]: 0.83 | fraction unbound at 1 µM [13]: 0.354 | AUC(0-inf) [14]: 2240 ng·h/mL | blood plasma ratio at 1 h, 5 µM [15]: 0.82 | Activity (Mus musculus [16]): inactive | clearance [17]: 7.89 mL/min/kg | EC50 (Hepatitis B virus [18]): 0.63 nM | Activity [19]: Non-toxic | Activity (MDCKII-MDR1): Active | Tmax [20]: 2.17 h | Activity [21]: Not_active | AUC(0-inf) [22]: 8720 ng·h/mL | EC50 (Hepatitis B virus [23]): 54.7 nM | clearance [24]: 12 mL/min/kg | Activity [25]: Non-toxic | blood plasma ratio at 1 h, 5 µM [26]: 0.83 | EC50 (Hepatitis B virus [27]): 7.48 nM
